Source: PubChem BioAssay (several laboratories)
ADAM10 inh: ADAM10 inhibition, QFRET primary screen; recombinant ADAM10, EDANS/DABCYL FRET peptide cleavage, 3 h; inhibition, % at 7 µM; O14672; 370,000 tested, 0.62% active;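 active = inhibition above a per-campaign cutoff equal to the mean of compounds falling between control-based bounds plus 3 SD, cut at about 20% in these data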
KLK7 zymogen act: activators of human kallikrein-7 zymogen; activation, % at 7 µM; 370,000 tested, 0.9% active; AID 652039; purified proKLK7, EDANS-DABCYL substrate fluorescence; 100% is mature enzyme control, 0% vehicle; P49862;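 active = activation above the mean of all tested compounds plus 3 SD, computed per campaign excluding outliers beyond control limits, cut at about 13% in these data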
NR2E3 ag-1: human photoreceptor-specific nuclear receptor agonism; CHO-S Gal4-NCOR/VP16-NR2E3 two-hybrid, luciferase; inhibition of corepressor binding, % at 3.98 µM; 360,000 tested, 0.35% active; AID 602229;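 active = inhibition above the mean of all tested compounds plus 3 SD, cut at about 70% in these data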;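 also: higher means lower luciferase signal from less NR2E3 corepressor binding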
ADAM17 inh: inhibits human ADAM17; P78536; recombinant ADAM17, EDANS/DABCYL FRET peptide cleavage; inhibition, % at 6.95 µM; 370,000 tested, 0.83% active; AID 720648;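 active = inhibition above the mean of compounds lying between control limits plus 3 SD, set per campaign, cut at about 8.5% in these data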
Target sequence (P78536 215-824 limits assumed): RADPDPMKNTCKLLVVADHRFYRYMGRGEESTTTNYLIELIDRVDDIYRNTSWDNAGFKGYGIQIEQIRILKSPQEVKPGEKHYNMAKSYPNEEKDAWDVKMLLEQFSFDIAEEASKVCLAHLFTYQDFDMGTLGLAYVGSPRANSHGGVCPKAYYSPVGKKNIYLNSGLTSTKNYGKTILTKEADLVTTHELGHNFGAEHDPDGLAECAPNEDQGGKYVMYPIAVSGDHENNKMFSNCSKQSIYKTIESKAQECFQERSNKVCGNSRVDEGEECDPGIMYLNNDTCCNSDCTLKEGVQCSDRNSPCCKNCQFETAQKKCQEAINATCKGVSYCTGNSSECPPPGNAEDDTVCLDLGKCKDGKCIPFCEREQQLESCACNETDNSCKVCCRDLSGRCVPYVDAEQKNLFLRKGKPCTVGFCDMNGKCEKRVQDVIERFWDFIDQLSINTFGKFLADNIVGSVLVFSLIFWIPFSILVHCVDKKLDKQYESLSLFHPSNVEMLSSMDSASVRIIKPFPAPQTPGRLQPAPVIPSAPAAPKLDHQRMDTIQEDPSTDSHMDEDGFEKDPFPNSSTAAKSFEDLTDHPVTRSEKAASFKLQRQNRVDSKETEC
GASC-1 inh: inhibitors of human GASC-1 (JMJD2C) demethylase. Q9H3R0. GST-JMJD2C(1-420) H3K9me3 demethylation, DELFIA europium. inhibition, % at 2.35 µM. 330,000 tested, 0.069% active. AID 2099;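 active = more than half of a compound's replicate wells show inhibition beyond 50%, single wells judged on their own value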;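 also: signal counts dimethyl H3K9 product captured on neutravidin plate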
NR2E3 ag-2: activates human photoreceptor nuclear receptor NR2E3; Q9Y5X4; GST-NR2E3/biotin-RetCOR TR-FRET, 1536-well; inhibition of corepressor binding, % at 4.78 µM; 320,000 tested, 0.12% active;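 active = percent inhibition above the cutoff of mean plus 3 SD of all tested compounds, set per screening campaign, cut at about 20% in these data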
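Assay system: NR2E3–RetCOR corepressor complex. Quantity: 1.35 nM GST-NR2E3. Buffer or medium: pH 7.5 Tris-based buffer. Reagent: biotinylated RetCOR corepressor at 7 nM final. Schedule: 5 h at 4 °C. Detection: TR-FRET, emission read at 617 and 671 nm. Replicates: one well per compound, singlicate testing.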
ADAM10 confirm: confirmation of inhibitors of human ADAM10; ADAM10 QFRET peptide cleavage, EDANS fluorescence; inhibition, % at 6.95 µM; 2,100 tested, 1% active; shares compounds with ADAM10 inh; AID 743208;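 active = inhibition above about 20% chosen separately for each screening run, limit read from the data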
ADAM17 counter: counter-screen for ADAM10 exosite inhibitors: inhibitors of human ADAM17; inhibition, % at 6.95 µM; ADAM17 QFRET peptide cleavage, EDANS fluorescence; AID 743214; 2,100 tested, 0.5% active; shares compounds with ADAM10 inh;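 active = mean triplicate inhibition above the solvent-only control wells' mean plus 3 SD, cut at about 12% in these data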
ADAM10 ctr: inhibits human ADAM10 in ADAM17 exosite counter-screen | recombinant ADAM10, EDANS/DABCYL FRET peptide cleavage, 3 h | AID 743256 | shares compounds with ADAM17 inh | 2,900 tested, 47% active | inhibition, % at 6.95 µM;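 active = mean inhibition over the triplicate runs exceeds the activity threshold set in the earlier primary screen, cut at about 20% in these data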
ADAM17 confirm: human ADAM17 inhibition, confirmation. shares compounds with ADAM17 inh. recombinant ADAM17, EDANS/DABCYL QFRET peptide cleavage. 2,900 tested, 65% active. inhibition, % at 6.95 µM;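 active = mean inhibition across replicates above the hit cutoff set in the primary screen, cut at about 8.5% in these data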
Each line names hits and unclear results; the compound was inactive in the other large screens (follow-up assays come after a bar, where shown). This is a sample that favours compounds with a hit; in the whole collection about 2.5% have one here.

CC[C@@]1(O)C(=O)OCc2c1cc1n(c2=O)Cc2cc3ccccc3nc2-1	none (no result: ADAM10 inh, KLK7 zymogen act, NR2E3 ag-1, ADAM17 inh)
Cc1ccc(Cn2nnnc2CN2CCC(n3nnc4cc(C)ccc43)CC2)cc1	ADAM17 inh 9.3 | ADAM10 ctr inactive | ADAM17 confirm inactive
CC(=O)N1CC(=O)Nc2ccc(C)cc2C1c1ccccc1 (stereo not drawn)	none
COc1ccc(C(c2nnnn2Cc2ccccc2)N2CCC3(CC2)C(=O)NCN3c2ccccc2)cc1 (stereo not drawn)	none (no result: GASC-1 inh, NR2E3 ag-2)
COC(=O)C1=C(c2ccc(OC(F)(F)F)cc2)C[C@@H]2CC[C@H]1N2C(=O)NCc1cccc2ccccc12	ADAM10 inh 30, ADAM17 inh 8.7 | ADAM10 ctr 21 | ADAM17 confirm 10
NC(Cc1ccccc1Cl)c1nn[nH]n1 (stereo not drawn)	none (no result: GASC-1 inh, NR2E3 ag-2)
O=C(NN=Cc1ccc(N(CCCl)CCCl)cc1)c1cc(=O)[nH]c(=O)[nH]1	none (no result: GASC-1 inh, NR2E3 ag-2)
Oc1ccc(Cl)cc1Cc1ccccc1	ADAM17 inh 8.7 (no result: GASC-1 inh, NR2E3 ag-2) | ADAM10 ctr inactive | ADAM17 confirm inactive
CCOC(=O)C(O)(c1ccc(NC(=S)NC(=O)c2ccc(Cl)cc2Cl)c(C)c1)C(F)(F)F (stereo not drawn)	ADAM10 inh 29, ADAM17 inh 15 | ADAM10 ctr 47 | ADAM17 confirm 23
COC(=O)c1ccc(C(C(=O)NC2CCCCC2)N(CCN2CCOCC2)C(=O)Cc2cccs2)cc1 (stereo not drawn)	none
COC(=O)C1=C(c2ccccc2OCc2ccccc2)C[C@@H]2CC[C@H]1N2C(=O)NCc1cccc(F)c1	none
CCOC(=O)C(O)(c1ccc(NC(=S)NC(=O)c2ccc(Cl)cc2Cl)cc1)C(F)(F)F (stereo not drawn)	ADAM17 inh 9.6 | ADAM10 ctr 24 | ADAM17 confirm 14
COC(=O)C1=C(c2ccccc2OCc2ccccc2)C[C@@H]2CC[C@H]1N2C(=O)NCc1ccc(OC)c(OC)c1	ADAM17 inh 12 | ADAM10 ctr inactive | ADAM17 confirm inactive
COC(=O)C1=C(c2cccc(OCc3ccccc3)c2)C[C@@H]2CC[C@H]1N2C(=O)NCc1cccc(OC)c1	none
O=c1[nH]c(=O)n(Cc2ccco2)c(O)c1C=NCc1ccc2c(c1)OCO2	ADAM17 inh 9.3 | ADAM10 ctr inactive | ADAM17 confirm inactive
CCc1cccc(C)c1NC(=S)N1CC2CC(C1)c1cccc(=O)n1C2 (stereo not drawn)	none
CCOC(=O)c1nc2ccccc2c(=O)n1-c1cccc(C)c1	none
O=C(NN=Cc1ccc(N(CCCl)CCCl)cc1)C(=O)c1c[nH]c2ccccc12	ADAM17 inh 15 (no result: GASC-1 inh, NR2E3 ag-2) | ADAM10 ctr inactive | ADAM17 confirm 13
CCCCCn1c(=O)c(C(=O)Nc2ncccc2C)c(O)c2ccccc21	none
COC(=O)C1=C(C(=O)OC)C2c3ccccc3C1c1ccccc12	ADAM17 inh 11 (no result: GASC-1 inh, NR2E3 ag-2) | ADAM10 ctr inactive | ADAM17 confirm inactive
COc1ccccc1CCNC1C2CC3CC(C2)CC1C3 (stereo not drawn)	none
Cc1ccc(OCCOc2cccc(C=C3C(=O)NC(=O)NC3=O)c2)cc1	ADAM17 inh 9.2 | ADAM10 ctr inactive | ADAM17 confirm inactive
CCC(c1nnnn1Cc1ccccc1)N1CCC2(CC1)C(=O)NCN2c1ccccc1 (stereo not drawn)	ADAM17 inh 10 (no result: GASC-1 inh, NR2E3 ag-2) | ADAM10 ctr inactive | ADAM17 confirm 12
COCC(C)OC(=O)c1c(N)n(Cc2ccco2)c2nc3ccccc3nc12 (stereo not drawn)	none
CN(C)C=C1C(=O)N(C2CCCCC2)C(=O)N(C2CCCCC2)C1=O	none
COc1ccccc1OCCCn1cc(C(C)=O)c2ccccc21	ADAM17 inh 10 | ADAM10 ctr inactive | ADAM17 confirm inactive
O=P(NS(=O)(=O)c1ccccc1)(Oc1ccccc1)Oc1ccccc1	ADAM17 inh 8.7 | ADAM10 ctr inactive | ADAM17 confirm inactive
COC(=O)C1=C(c2ccc(-c3ccccc3)c(F)c2)C[C@@H]2CC[C@H]1N2C(=O)NCCc1ccccc1	ADAM17 inh 9.0 | ADAM10 ctr inactive | ADAM17 confirm inactive
CC(C)[C@H]1C(=O)N2CCC[C@H]2[C@]2(O)O[C@](NC(=O)[C@@H]3C=C4c5cccc6[nH]cc(c56)C[C@H]4N(C)C3)(C(C)C)C(=O)N12	none (no result: ADAM10 inh, KLK7 zymogen act, ADAM17 inh)
COC(=O)C1=C(c2ccc(OC(F)(F)F)cc2)C[C@@H]2CC[C@H]1N2C(=O)NCc1cc(C)oc1C(F)(F)F	ADAM17 inh 11 | ADAM10 ctr 29 | ADAM17 confirm 15
O=C1NCN(c2ccccc2)C12CCN(C(CCc1ccccc1)c1nnnn1C1CCCC1)CC2 (stereo not drawn)	ADAM17 inh 8.8 (no result: GASC-1 inh, NR2E3 ag-2) | ADAM10 ctr inactive | ADAM17 confirm 9.4
CN(C)[C@@H]1C(=O)C(C(N)=O)=C(O)[C@@]2(O)C(=O)C3=C(O)c4c(O)cccc4[C@@](C)(O)C3C[C@@H]12 (stereo partly drawn)	none
CC(C)(C)OC(=O)NCCCCC(N)[P+](=O)O (stereo not drawn)	none (no result: NR2E3 ag-1, GASC-1 inh, NR2E3 ag-2)
O=C1NC(=O)C(=Cc2ccc3ccccc3c2)C(=O)N1	none
COC(=O)C1=C(c2ccccc2OCc2ccccc2)C[C@@H]2CC[C@H]1N2C(=O)NCc1ccc(Cl)cc1	ADAM17 inh 9.7 | ADAM10 ctr inactive | ADAM17 confirm 11
COC(=O)C1=C(c2cccc(OCc3ccccc3)c2)C[C@@H]2CC[C@H]1N2C(=O)NCCOc1ccc(OC)cc1	ADAM10 inh 26, ADAM17 inh 10 | ADAM10 confirm inactive | ADAM17 counter inactive | ADAM10 ctr inactive | ADAM17 confirm 14
O=C(O)C1=CC2c3ccccc3C1c1ccccc12	none
S=C(NCCc1ccccc1)N1Cc2ccc(Br)cc2-n2nncc2C1	ADAM17 inh 11 (no result: GASC-1 inh, NR2E3 ag-2) | ADAM10 ctr 25 | ADAM17 confirm 14
COc1ccc(OCC(=O)Nc2ccc(Cl)cc2C(=O)c2ccccc2)cc1	ADAM17 inh 9.1 | ADAM10 ctr inactive | ADAM17 confirm inactive
CCCCn1c(O)c(C=NCc2ccc3c(c2)OCO3)c(=O)[nH]c1=O	none
COC(=O)C1=C(c2ccc(OC(F)(F)F)cc2)C[C@@H]2CC[C@H]1N2C(=O)NCc1ccc(F)cc1	none
C[C@]12CCC(=O)C=C1CC[C@@H]1C2CC[C@]2(C)C(=O)CCC12 (stereo partly drawn)	ADAM17 inh 9.9 | ADAM10 ctr inactive | ADAM17 confirm inactive
